Measured values reported in PMC3123137 (Journal of immunology (Baltimore, Md. : 1950), 2011).
Entries after “also recorded” stand apart in the source; their conditions may differ. Bridge positions count the residues as written; N and C are the ends. Ends that are not written are not given here.

What was measured:
fH1–4 = fH1–4 (Homo sapiens, UniProt P08603); experiment: Monoclonal phage ELISA, N-terminal fragment; type: binding; settings: phage clone; coated wells, 1 h room temperature, anti-M13 HRP/ABTS
How it was run: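 Wells were coated overnight at 4°C with recombinant factor H SCR1–4 (5 μg/ml in PBS), with BSA wells in parallel, then blocked with 5% milk in PBST for 1 h. Amplified single third-round plaques were bound for 1 h at RT and washed six times with PBST. Detection used HRP anti-M13 mAb with ABTS. An unrelated cyclic-peptide phage served as control, and C3b as negative control.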

[1] = test system: factor H cofactor activity; experiment: Factor H cofactor activity assay; type: biochemical, human; settings: peptide expressed as fusion protein with phage PIII domain (Supplemental Fig. 2)
sheep erythrocytes = experiment: Hemolytic assay; type: cell-based
How it was run: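 Sheep erythrocytes washed in VBS–5 mM Mg2+/EGTA; cell amount set by water-lysis titration to give OD405 ~1. Serially diluted test compound or anti-factor H SCR19–20 mAb mixed with cells and human lepirudin plasma (1:10 in VBS–Mg2+/EGTA), 37°C, 1 h, shaking. Lysis read as supernatant OD405 after centrifugation. Run ≥3 times with different donors' plasma; means ± SD of a representative run.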

complement activation = settings: cited from earlier work
immune cells = settings: addition to blood, hemodialysis; ref [15]; cited from earlier work
cells = settings: soluble inhibitor or heparin-coated surface; ref [8]–[11]; cited from earlier work
factor H [2] = molecular target: T1, factor H (Homo sapiens, UniProt P08603); experiment: ELISA, binding of purified factor H to immobilized peptide; settings: summary statement
How it was run: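 Streptavidin (10 μg/ml in PBS) was coated overnight at 4°C and blocked with 2% BSA in PBS. Biotinylated test peptide or biotinylated linear compstatin control was added at 10 μg/ml for 30 min at RT. Purified human factor H was serially diluted in PBS from 2.5 μg/ml and bound for 1 h. Detection used goat anti-human factor H pAb, then HRP anti-goat IgG. Means ± SD, representative of three experiments.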

[3] = test system: alternative pathway of complement; experiment: Inhibition of biomaterial-induced AP activation by immobilized peptide; type: biochemical, human
factor H [4] = molecular target: T1, factor H; experiment: Factor H capture from lepirudin plasma by immobilized peptide; type: binding; settings: no streptavidin-biotin conjugation
plasma proteins = settings: ref [56], [57]; cited from earlier work
various cells = settings: ref [11], [58], [59]; cited from earlier work

T1 sequence (P08603 19-1231): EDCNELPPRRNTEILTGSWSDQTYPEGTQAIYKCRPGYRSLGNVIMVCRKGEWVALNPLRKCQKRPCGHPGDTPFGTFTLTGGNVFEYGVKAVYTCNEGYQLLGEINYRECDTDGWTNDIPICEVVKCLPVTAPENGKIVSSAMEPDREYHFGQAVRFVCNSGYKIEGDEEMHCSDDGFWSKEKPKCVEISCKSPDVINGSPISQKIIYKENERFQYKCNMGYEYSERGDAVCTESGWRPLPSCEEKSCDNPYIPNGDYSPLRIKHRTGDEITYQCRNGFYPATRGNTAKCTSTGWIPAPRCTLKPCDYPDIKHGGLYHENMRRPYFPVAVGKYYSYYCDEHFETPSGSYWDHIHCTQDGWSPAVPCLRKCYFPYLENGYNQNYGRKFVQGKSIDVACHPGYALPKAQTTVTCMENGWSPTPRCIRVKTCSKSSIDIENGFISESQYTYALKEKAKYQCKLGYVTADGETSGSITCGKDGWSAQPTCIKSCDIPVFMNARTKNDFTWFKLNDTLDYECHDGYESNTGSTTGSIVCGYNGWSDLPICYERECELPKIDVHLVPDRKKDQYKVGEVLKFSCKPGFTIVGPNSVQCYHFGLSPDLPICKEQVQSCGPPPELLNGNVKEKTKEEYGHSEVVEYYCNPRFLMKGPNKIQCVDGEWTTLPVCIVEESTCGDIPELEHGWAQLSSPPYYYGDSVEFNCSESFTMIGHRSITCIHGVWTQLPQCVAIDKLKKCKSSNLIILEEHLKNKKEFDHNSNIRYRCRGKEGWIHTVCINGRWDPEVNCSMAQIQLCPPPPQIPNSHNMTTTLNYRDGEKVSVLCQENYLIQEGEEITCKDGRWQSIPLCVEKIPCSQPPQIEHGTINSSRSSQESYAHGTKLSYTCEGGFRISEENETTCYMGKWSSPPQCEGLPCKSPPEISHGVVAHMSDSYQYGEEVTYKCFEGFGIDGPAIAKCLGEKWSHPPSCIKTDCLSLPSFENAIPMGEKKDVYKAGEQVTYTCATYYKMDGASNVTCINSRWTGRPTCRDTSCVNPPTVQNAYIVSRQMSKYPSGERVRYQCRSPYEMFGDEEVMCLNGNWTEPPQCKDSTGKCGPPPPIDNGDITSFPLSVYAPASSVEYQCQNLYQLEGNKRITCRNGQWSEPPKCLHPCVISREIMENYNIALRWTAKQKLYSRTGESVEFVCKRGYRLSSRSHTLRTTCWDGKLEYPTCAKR
Sequence of fH1–4 (P08603 19-264): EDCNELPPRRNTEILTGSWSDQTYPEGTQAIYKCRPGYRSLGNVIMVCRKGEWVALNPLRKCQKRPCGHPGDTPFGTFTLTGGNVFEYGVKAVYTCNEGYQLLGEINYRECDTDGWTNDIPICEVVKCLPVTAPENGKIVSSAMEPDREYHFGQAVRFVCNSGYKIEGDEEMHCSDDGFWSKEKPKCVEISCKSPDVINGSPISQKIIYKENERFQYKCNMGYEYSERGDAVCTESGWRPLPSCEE

## ASSYDVGYSHDCRF [5-2C6]
fH1–4
  Binding to fH1–4 (N-terminal regulatory region): bound to the N-terminal regulatory region of factor H
[1]
  Effect on cofactor assay as phage PIII fusion protein: affected

## ASSGMCFTKKTVLC (disulfide 6-14 (inferred)) [4A1]
Sheep erythrocytes; peptide expressed as fusion protein with phage PIII domain (Supplemental Fig. 2)
  Effect on hemolytic assay as phage PIII fusion protein: affected

## compstatin
Complement activation; addition to blood, hemodialysis, ref [15]
  Filter-induced complement response: inhibited filter-induced complement response
Immune cells
  Activation of immune cells and expression of pro-coagulative factors: subsequent activation of immune cells and the expression of pro-coagulative factors
cells
  Biomaterial-induced activation and surface adhesion of cells: inhibition of complement activation largely attenuates biomaterial-induced activation and surface adhesion of cells

## ASSSRCTYDHWCSH (disulfide 6-12 (inferred)) [5C6]
Factor H [2]
  Factor H-capturing activity: high factor H-capturing activity while retaining its functional integrity; also recorded: able to capture factor H at high activity without interfering with its regulatory activity
Sheep erythrocytes; 5C6 up to 40 μM, lepirudin plasma 1:10 in VBS–Mg2+/EGTA, 37°C, 1 h, OD405
  Lysis of sheep erythrocytes: No lysis
Sheep erythrocytes; soluble 5C6 peptide, hemolytic assay (conclusion)
  Interference with factor H cell-surface binding / surface recognition: does not interfere with the cofactor activity or cell-surface binding properties of factor H; also recorded: did not interfere with the surface recognition properties of factor H
[3]; immobilized on model biomaterial surface, undiluted lepirudin plasma
  Inhibition of biomaterial-induced complement activation in undiluted plasma: substantial inhibition of biomaterial-induced complement activation
[3]; peptide coated directly, no streptavidin-biotin conjugation
  Inhibition of complement, peptide coated directly onto polystyrene: Neither factor H binding nor inhibition of complement was seen
Factor H [4]
  Factor H binding, peptide coated directly onto polystyrene: Neither factor H binding nor inhibition of complement was seen

## heparin
Complement activation; heparin coating, ref [55]
  Dependence of inhibition on factor H capturing: independent of factor H capturing by heparin
Complement activation; highly concentrated heparin coating, ref [14], [53]–[55]
  Biomaterial-induced complement activation: inhibited biomaterial-induced complement activation
Complement activation; ref [14], [60]
  Complement activation at low concentrations in the fluid phase: may actually enhance complement activation at low concentrations in the fluid phase
Plasma proteins
  Plasma protein binding specificity: broad binding specificity for plasma proteins
Various cells
  Activation of cells: induces activation of various cells
cells
  Biomaterial-induced activation and surface adhesion of cells: inhibition of complement activation largely attenuates biomaterial-induced activation and surface adhesion of cells

B1: decay accelerating factor (CD55): AP regulator immobilized on surfaces (protein, UniProt P08174 35-353, looked up)
Complement decay-accelerating …: DCGLPPDVPNAQPALEGRTSFPEDTVITYKCEESFVKIPGEKDSVICLKGSQWSDIEEFCNRSCEVPTRLNSASLKQPYITQNYFPVGTVVEYECRPGYRREPSLSPKLTCLQNLKWSTAVEFCKKKSCPNPGEIRNGQIDVPGGILFGATISFSCNTGYKLFGSTSSFCLISGSSVQWSDPLPECREIYCPAPPQIDNGIIQGERDHYGYRQSVTYACNKGFTMIGEHSIYCTVNNDEGEWSGPPPECRGKSLTSKVPPTVQKPTTVNVPTTEVSPTSQKTTTKTTTPNAQATRSTPVSRTTKHFHETTPNKGSGTTS
modifications: immobilized on surfaces
Complement activation; immobilized regulator, ref [39]–[41]
  Biomaterial-induced complement after immobilization of AP regulators: attenuated biomaterial-induced complement
